According to ChEMBL document CHEMBL1149907, “Phenolic glycosides from the filamentous fungus Acremonium sp. BCC 14080” (J Nat Prod, 2008):
pIC50: −log10 of the molar value.

Assays:
Vero = assay: Cytotoxicity against African green monkey Vero cells by colorimetric method; type: cell-based; conditions: Chlorocebus sabaeus
In short: (§1)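 Colorimetric cytotoxicity read-out, with ellipticine as the reference compound. Cell types: KB (oral human epidermal carcinoma), BC (human breast cancer), NCI-H187 (human small-cell lung cancer) and Vero (African green monkey kidney fibroblast). IC50 reported as mean ± SD, n = 3.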

[1] = Cytotoxicity against human BC cells by colorimetric method; type: functional, cell-based; in short: as §1
NCI-H187 = assay: Cytotoxicity against human NCI-H187 cells by colorimetric method; type: functional, cell-based; in short: as §1
Plasmodium falciparum = assay: Antimalarial activity against Plasmodium falciparum K1 by microculture radioisotope assay; type: functional, organism-based
In short: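 Radioisotope microculture assay of P. falciparum K1 growth, with dihydroartemisinin as the reference antimalarial. IC50 reported as mean ± SD, n = 3.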

KB = assay: Cytotoxicity against human KB cells by colorimetric method; type: functional, cell-based; in short: as §1
Human alphaherpesvirus 1 = assay: Antiviral activity against HSV1 by colorimetric method; type: functional, organism-based
In short: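 HSV-1 inhibition read by a colorimetric method, with acyclovir as the reference compound. IC50 reported as mean ± SD, n = 3.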

| Compound | pIC50 (Plasmodium falciparum) | pIC50 (Human alphaherpesvirus 1) | pIC50 (Vero) | pIC50 [1] | pIC50 (NCI-H187) | pIC50 (KB) |
| --- | --- | --- | --- | --- | --- | --- |
| Cc1c2ccncc2c(C)c2c1[nH]c1ccccc12 [ELLIPTECINE] |  |  | 4.99 | 6.31 | 5.77 | 5.70 |
| CCCCCCCc1cc(O)cc(O[C@@H]2O[C@H](CO)[C@@H](OC)[C@H](O)[C@H]2O)c1 | < 4.60 | < 4.00 | < 4.00 | < 4.30 | < 4.30 | < 4.30 |
| C[C@H]1[C@@H](O)O[C@@H]2O[C@@]3(C)CC[C@H]4[C@H](C)CC[C@@H]1[C@@]24OO3 [ARTENIMOL] | 8.41 |  |  |  |  |  |
| Nc1nc2c(ncn2COCCO)c(=O)[nH]1 [ACYCLOVIR] |  | 4.99 |  |  |  |  |

Now from value to compound, other results behind:

| pIC50 (Plasmodium falciparum) | pIC50 (Human alphaherpesvirus 1) | Compound | pIC50 (Vero) | pIC50 [1] | pIC50 (NCI-H187) | pIC50 (KB) |
| --- | --- | --- | --- | --- | --- | --- |
| < 5.00 | 5.14 | CCCCCCCc1cc(O)cc(OC(=O)c2c(CCCCCCC)cc(O)cc2O[C@@H]2O[C@H](CO)[C@H](O)[C@H](O)[C@H]2O)c1 | 4.36 | 5.36 | 4.86 | < 4.60 |
| < 5.00 | < 4.30 | CCCCCCCc1cc(O)cc(OC(=O)c2c(CCCCCCC)cc(O)cc2O[C@@H]2O[C@H](CO[C@@H]3O[C@H](CO)[C@H](O)[C@H](O)[C@H]3O)[C@H](O)[C@H](O)[C@H]2O)c1 | 4.49 | 4.69 | < 4.60 | < 4.60 |
| 5.00 | < 4.00 | CCCCCCCc1cc(O)cc(OC(=O)c2c(O)cc(O)cc2CCCCCCC)c1 | 4.46 | 5.06 | 4.87 | 4.89 |
